Experimental data published in ChEMBL document CHEMBL4342523, “Discovery and Development of S6821 and S7958 as Potent TAS2R8 Antagonists” (J Med Chem, 2020).
Converted amounts (≈) assume the structure as drawn. Blank lines part the entries; values can stand above or below the compound they belong to. The source made the active and inactive calls. The rule behind the calls is not given here.

Experiments:
[1] = Solubility of the compound in pH 7.1 buffer measured after 24 hrs; assay type: physicochemical
[2] = Stability of the compound in pH 2.8 buffer assessed as parent compound remaining measured after 24 hrs at room temperature; assay type: physicochemical; conditions: read-out: Stability
[3] = Stability of the compound in pH 5 buffer assessed as parent compound remaining measured after 24 hrs at room temperature; assay type: physicochemical; conditions: read-out: Stability
[4] = Stability of the compound in pH 7.1 buffer assessed as parent compound remaining measured after 24 hrs at room temperature; assay type: physicochemical; conditions: read-out: Stability
[5] = Stability of the compound in pH 9.3 buffer assessed as parent compound remaining measured after 24 hrs at room temperature; assay type: physicochemical; conditions: read-out: Stability
[6] = Stability of the compound in pH 2.8 buffer assessed as parent compound remaining measured after 24 hrs at 100 degC; assay type: physicochemical; conditions: read-out: Stability
[7] = Stability of the compound in pH 5 buffer assessed as parent compound remaining measured after 24 hrs at 100 degC; assay type: physicochemical; conditions: read-out: Stability
[8] = Stability of the compound in pH 7.1 buffer assessed as parent compound remaining measured after 24 hrs at 100 degC; assay type: physicochemical; conditions: read-out: Stability
[9] = Stability of the compound in pH 6.5 buffer assessed as parent compound remaining measured after 30 secs at 140 degC; assay type: physicochemical; conditions: read-out: Stability
[10] = target: T1, Taste receptor type 2 member 8 (Homo sapiens) (UniProt Q9NYW2); experiment: (§1) Antagonist activity at recombinant human TAS2R8 assessed as inhibition of andrographolide-induced intracellular calcium level at 1 uM preincubated for 60 secs followed by andrographolide addition using Fura-2AM dye by cell-based fluorescent microscopic analysis; assay type: functional
T1 sequence (whole entry): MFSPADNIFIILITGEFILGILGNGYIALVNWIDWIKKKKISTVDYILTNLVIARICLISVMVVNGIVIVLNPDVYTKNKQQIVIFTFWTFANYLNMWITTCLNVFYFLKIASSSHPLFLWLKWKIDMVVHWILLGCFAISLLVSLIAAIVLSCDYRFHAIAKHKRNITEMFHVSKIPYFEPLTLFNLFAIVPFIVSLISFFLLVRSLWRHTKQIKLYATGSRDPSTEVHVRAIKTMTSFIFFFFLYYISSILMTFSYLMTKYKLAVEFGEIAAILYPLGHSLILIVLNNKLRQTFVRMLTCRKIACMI
Procedure, shortened: (§2)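 TAS2R8 stable cells grown overnight on Matrigel-coated coverslips, loaded with 3 μg/mL Fura-2AM 1 h at RT in HBSS; ratiometric imaging under continuous HBSS perfusion with 100 μM andrographolide. Inhibitor 1 μM applied 60 s before and during agonist; 5 min HBSS washout between applications; only cells with initial ΔF/F > 0.5 analysed; mean and per-cell peak responses, 136 cells, 3 experiments.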

[11] = target: T1, Taste receptor type 2 member 8 (Homo sapiens); experiment: as §1, with “Reversible antagonist” for “Antagonist”, “recovery of suppression” for “inhibition”, “addition measured after 5 mins washout period” for “addition”; assay type: functional; procedure, shortened: as §2
[12] = target: T2, Taste receptor type 2 member 1 (Homo sapiens) (UniProt Q9NYW7); experiment: Antagonist activity at recombinant human TAS2R1 transiently expressed in HEK293T co-expressing Galpha16gust44 assessed as inhibition of picric acid-induced intracellular calcium level by measuring remaining activity at 25 uM by fluo-4AM dye based FLIPR assay relative to control; assay type: functional, cell-based
T2 sequence (whole entry): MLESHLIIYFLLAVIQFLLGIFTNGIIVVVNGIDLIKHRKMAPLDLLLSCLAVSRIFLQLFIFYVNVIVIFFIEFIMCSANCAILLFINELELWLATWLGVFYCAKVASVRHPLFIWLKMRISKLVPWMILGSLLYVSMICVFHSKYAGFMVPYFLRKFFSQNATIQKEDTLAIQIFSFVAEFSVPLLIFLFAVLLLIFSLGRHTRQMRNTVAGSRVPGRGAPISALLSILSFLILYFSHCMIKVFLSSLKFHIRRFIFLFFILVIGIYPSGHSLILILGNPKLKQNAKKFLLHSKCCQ

[13] = target: Taste receptor type 2 member 5 (Homo sapiens) (UniProt Q9NYW4); experiment: Antagonist activity at recombinant human TAS2R5 transiently expressed in HEK293T co-expressing Galpha16gust44 assessed as inhibition of picoline-induced intracellular calcium level by measuring remaining activity at 25 uM by fluo-4AM dye based FLIPR assay relative to control; assay type: functional, cell-based
Chain of Taste receptor type 2 member 5 (Homo sapiens) (Q9NYW4 whole entry): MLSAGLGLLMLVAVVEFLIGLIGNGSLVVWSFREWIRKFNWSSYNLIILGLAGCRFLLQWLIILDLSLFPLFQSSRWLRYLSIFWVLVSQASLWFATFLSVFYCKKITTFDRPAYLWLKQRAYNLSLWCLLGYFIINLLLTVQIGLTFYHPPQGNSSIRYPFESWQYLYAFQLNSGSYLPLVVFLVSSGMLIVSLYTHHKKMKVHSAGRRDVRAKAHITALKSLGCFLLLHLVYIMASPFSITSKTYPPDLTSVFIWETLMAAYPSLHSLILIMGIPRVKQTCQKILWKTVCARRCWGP

[14] = target: Taste receptor type 2 member 7 (Homo sapiens) (UniProt Q9NYW3); experiment: Antagonist activity at recombinant human TAS2R7 transiently expressed in HEK293T co-expressing Galpha16gust44 assessed as inhibition of chloroquine-induced intracellular calcium level by measuring remaining activity at 25 uM by fluo-4AM dye based FLIPR assay relative to control; assay type: functional, cell-based
Chain of Taste receptor type 2 member 7 (Homo sapiens) (Q9NYW3 whole entry): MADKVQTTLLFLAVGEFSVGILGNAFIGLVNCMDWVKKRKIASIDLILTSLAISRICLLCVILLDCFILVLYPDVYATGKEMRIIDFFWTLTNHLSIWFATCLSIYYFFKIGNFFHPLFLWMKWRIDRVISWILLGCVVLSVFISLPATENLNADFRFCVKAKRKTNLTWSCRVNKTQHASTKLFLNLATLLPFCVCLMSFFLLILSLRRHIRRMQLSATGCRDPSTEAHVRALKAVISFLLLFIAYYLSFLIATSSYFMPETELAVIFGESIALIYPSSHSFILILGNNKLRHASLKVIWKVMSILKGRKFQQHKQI

[15] = Chronic toxicity in po dosed Sprague-Dawley rat administered daily for 90 days; assay type: organism-based; conditions: in vivo
[16] = Maternal toxicity in po dosed Sprague-Dawley rat administered via gavage during gestation period; assay type: ADME, organism-based; conditions: female, in vivo
[17] = target: T2, Taste receptor type 2 member 1 (Homo sapiens); experiment: Agonist activity at TAS2R1 (unknown origin) at 25 uM by transiently expressed cell-based assay
[18] = target: T3, Taste receptor type 2 member 14 (Homo sapiens) (UniProt Q9NYV8); experiment: Agonist activity at TAS2R14 (unknown origin) at 25 uM by transiently expressed cell-based assay
T3 sequence (whole entry): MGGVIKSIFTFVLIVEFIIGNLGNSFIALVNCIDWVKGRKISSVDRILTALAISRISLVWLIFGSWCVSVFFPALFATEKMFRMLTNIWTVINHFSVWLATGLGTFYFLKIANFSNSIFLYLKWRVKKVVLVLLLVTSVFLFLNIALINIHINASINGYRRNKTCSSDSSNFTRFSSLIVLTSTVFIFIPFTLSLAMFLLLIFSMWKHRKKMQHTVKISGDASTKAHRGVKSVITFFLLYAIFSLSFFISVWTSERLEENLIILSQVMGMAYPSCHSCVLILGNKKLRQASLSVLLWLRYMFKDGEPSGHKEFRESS

Homo sapiens [19] = experiment: In vivo agonist activity at TAS2R14 in human assessed as induction of intrinsic bitterness up to 150 uM in presence of low sodium buffer by 15-point bitterness scale based assay; assay type: functional, organism-based
Procedure, shortened: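 Human sensory test: trained external panelists, no food or drink except water ≥1 h before; compound from ethanol stock, final ethanol 0.1% (matched in blanks), in low sodium phosphate buffer pH 7.1 (0.3 mM KCl, 0.5 mM Na2HPO4, 0.175 mM KH2PO4); bitterness rated on 1–15 scale, 15 panelists × 2 replicates, Tukey's test (α = 0.05).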

Homo sapiens [20] = experiment: In vivo antagonist activity at TAS2R8 in human assessed as reduction in coffee-inudced bitterness at 5 uM by 2-AFC test; assay type: functional; parameters: scale not given: the % may be the effect or the level left
Procedure, shortened: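 Paired coffee test: 1.5× coffee with milk versus same with 5 μM compound added from ethanol stock; trained panelists chose the more bitter sample; 17 panelists × 3 replicates (51 responses).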

[21] = Drug metabolism in pH 7.1 buffer assessed as hydrolytic opening of hydantoin ring by measuring compound 66 formation measured under heat condition
[22] = target: T1, Taste receptor type 2 member 8 (Homo sapiens); experiment: Competitive antagonist activity at recombinant human TAS2R8 assessed as inhibition of chloramphenicol-induced intracellular calcium level at 3 to 3000 nM preincubated for 60 secs followed by varying levels of chloramphenicol addition using Fura-2AM dye by cell-based fluorescent microscopic analysis

- solubility at 24 h [1]: 244 µM (≈ 93.1 µg/mL)
- remaining at 24 h [2]: > 99%
- remaining at 24 h [3]: > 99%
- remaining at 24 h [4]: > 99%
- remaining at 24 h [5]: 20%
- remaining at 24 h [6]: > 99%
- remaining at 24 h [7]: > 99%
- remaining at 24 h [8]: 55%
- remaining at 0.5 min [9]: > 99%
- inhibition [10]: Active
- inhibition [11]: Active
- Activity [12]: 119%
- Activity [13]: 103%
- Activity [14]: 93%
- Activity [17]: Active
- Activity [18]: Active
- inhibition [22]: Active
Compound: Cc1noc(C)c1Cn1cc(N2C(=O)CN(Cc3cccc(O)c3)C2=O)cn1
- NOAEL at 2160 h [15]: 100 mg/kg
- NOAEL [16]: 1000 mg/kg
- Activity (Homo sapiens [19]): inactive
- Activity (Homo sapiens [20]): >78%
- Drug metabolism [21]: Metabolite detected

- solubility at 24 h [1]: 72 µM (≈ 29.5 µg/mL)
- remaining at 24 h [6]: > 99%
- remaining at 24 h [8]: > 99%
- Activity [12]: 97%
- Activity [13]: 100%
- Activity [14]: 92%
Compound: Cc1noc(C)c1Cn1cc(N2C(=O)N(Cc3cccc(O)c3)C(C)(C)C2=O)cn1
- Activity (Homo sapiens [20]): Active
